Measurements as given in ChEMBL document CHEMBL1134348, “Novel glucocorticoid antedrugs possessing a 17beta-(gamma-lactone) ring” (J Med Chem, 2001).

Assays:
[1] = target: T1, Glucocorticoid receptor (Rattus norvegicus) (UniProt P06536); assay: Percentage reduction in thymus weight (248.99+/-23.19 mg) at 50 ug dose; type: functional
T1 sequence (whole entry): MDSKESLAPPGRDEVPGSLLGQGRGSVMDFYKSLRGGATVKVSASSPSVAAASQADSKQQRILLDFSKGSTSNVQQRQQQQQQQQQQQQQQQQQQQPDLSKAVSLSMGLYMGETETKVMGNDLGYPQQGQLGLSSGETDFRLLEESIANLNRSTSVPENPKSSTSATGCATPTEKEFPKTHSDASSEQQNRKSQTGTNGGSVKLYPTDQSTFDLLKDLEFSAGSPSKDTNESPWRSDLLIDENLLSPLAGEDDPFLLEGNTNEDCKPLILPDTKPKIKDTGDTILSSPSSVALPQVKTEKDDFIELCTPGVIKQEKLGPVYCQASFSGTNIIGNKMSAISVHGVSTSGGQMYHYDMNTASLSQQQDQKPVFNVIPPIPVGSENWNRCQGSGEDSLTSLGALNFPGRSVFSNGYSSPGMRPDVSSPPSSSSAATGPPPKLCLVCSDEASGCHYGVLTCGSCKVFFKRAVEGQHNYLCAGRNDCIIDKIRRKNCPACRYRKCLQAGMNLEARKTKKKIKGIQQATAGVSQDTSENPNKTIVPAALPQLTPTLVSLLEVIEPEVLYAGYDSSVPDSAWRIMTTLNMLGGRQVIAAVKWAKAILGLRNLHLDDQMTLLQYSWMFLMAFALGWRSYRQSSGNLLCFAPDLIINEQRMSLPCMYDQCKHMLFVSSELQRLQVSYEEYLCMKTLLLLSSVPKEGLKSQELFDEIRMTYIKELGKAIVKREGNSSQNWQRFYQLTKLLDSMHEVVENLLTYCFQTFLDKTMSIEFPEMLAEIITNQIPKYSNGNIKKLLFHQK

[2] = (§1) % stability in human plasma after 10 minutes.; type: ADME, organism-based; settings: plasma, read-out: Stability
Method in brief: (§2)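 Pooled heparinized plasma from 4 volunteers was incubated at 37 °C with test compound at a final concentration of 30 ug/mL, with DMSO-only controls. The reaction was stopped with 2 M citric acid at 10 and 60 min, with a zero-time sample. Supernatants were analysed by reversed-phase HPLC at 240 nm against an internal standard, in duplicate, and reported as % compound remaining.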

[3] = % stability in krebs buffer after 60 minutes.; type: physicochemical; settings: for remaining at 1 h: Krebs buffer, read-out: Stability
Method in brief: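 Test compound, at a final concentration of 30 ug/mL, was spiked into Krebs buffer at 37 °C for 60 min, then quenched with 2 M citric acid. Supernatant was analysed by reversed-phase HPLC with UV detection at 240 nm and an internal standard, in duplicate. The read-out was % compound remaining.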

[4] = (§3) % stability in human plasma after 60 minutes.; type: ADME, organism-based; settings: plasma, read-out: Stability; method in brief: as §2
Homo sapiens [5] = species on record: Homo sapiens; assay: as §1; type: ADME, organism-based; settings: 10 min; method in brief: as §2
Homo sapiens [6] = species on record: Homo sapiens; assay: as §3; type: ADME, organism-based; settings: 1 h; method in brief: as §2
Rattus norvegicus [7] = assay: Inhibition of rat ear edema as percentage change in mean weight (64.86+/-2.70 mg) from control group of 72.25+/-2.24 mg at 0.06 microg dose; type: functional
Rattus norvegicus [8] = assay: Inhibition of rat ear edema as percentage change in mean weight (45.29+/-1.16 mg) from control group of 55.67+/-1.22 mg at 0.25 ug dose; type: functional
Rattus norvegicus [9] = assay: Inhibition of rat ear edema as percentage change in mean weight (40.57+/-1.10 mg) from control group of 55.67+/-1.22 mg at 4.00 ug dose; type: functional
Rattus norvegicus [10] = assay: Inhibition of rat ear edema as percentage change in mean weight (44.39+/-2.26 mg) from control group of 72.25+/-2.24 mg at 4.00 ug dose; type: functional
Rattus norvegicus [11] = assay: Inhibition of rat ear edema as percentage change in mean weight (39.79+/-0.99 mg) from control group of 55.67+/-1.22 mg at 1.00 ug dose; type: functional
Rattus norvegicus [12] = assay: Inhibition of rat ear edema as percentage change in mean weight (47.21+/-1.49 mg) from control group of 72.25+/-2.24 mg at 0.25 ug dose; type: functional
Rattus norvegicus [13] = assay: Inhibition of rat ear edema as percentage change in mean weight (44.71+/-1.53 mg) from control group of 72.25+/-2.24 mg at 1.00 ug dose; type: functional
Glucocorticoid receptor = target: T2, Glucocorticoid receptor (Homo sapiens, UniProt P04150); assay: Affinity for human glucocorticoid receptor
T2 sequence (P04150 whole entry): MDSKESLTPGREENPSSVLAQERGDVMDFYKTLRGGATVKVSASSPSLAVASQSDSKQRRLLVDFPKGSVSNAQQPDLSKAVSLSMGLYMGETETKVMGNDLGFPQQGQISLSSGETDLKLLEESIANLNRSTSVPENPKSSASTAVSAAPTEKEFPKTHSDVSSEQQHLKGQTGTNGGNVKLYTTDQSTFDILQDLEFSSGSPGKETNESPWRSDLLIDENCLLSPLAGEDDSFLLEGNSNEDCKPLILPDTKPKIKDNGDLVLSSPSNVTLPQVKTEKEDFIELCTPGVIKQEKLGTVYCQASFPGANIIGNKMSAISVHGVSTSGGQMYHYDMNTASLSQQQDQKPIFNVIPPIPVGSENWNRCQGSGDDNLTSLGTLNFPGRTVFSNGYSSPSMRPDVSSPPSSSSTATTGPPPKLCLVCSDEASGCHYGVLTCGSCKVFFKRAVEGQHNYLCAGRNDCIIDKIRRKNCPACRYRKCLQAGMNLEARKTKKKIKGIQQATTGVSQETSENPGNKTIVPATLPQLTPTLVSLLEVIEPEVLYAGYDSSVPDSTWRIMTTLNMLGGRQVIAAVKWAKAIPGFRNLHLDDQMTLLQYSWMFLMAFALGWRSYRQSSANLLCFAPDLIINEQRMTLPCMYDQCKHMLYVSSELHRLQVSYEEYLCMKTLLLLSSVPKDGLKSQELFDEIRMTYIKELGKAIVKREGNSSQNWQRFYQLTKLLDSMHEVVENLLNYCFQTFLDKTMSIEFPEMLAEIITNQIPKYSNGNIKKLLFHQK

Row | remaining at 10 min [2] | remaining at 1 h [3] | remaining at 1 h [4] | Stability (Homo sapiens [5]) | SMILES | further results
1 |  |  |  |  | CCCC1O[C@@H]2C[C@H]3[C@@H]4CCC5=CC(=O)C=C[C@]5(C)[C@H]4[C@@H](O)C[C@]3(C)[C@]2(C(=O)CO)O1 (some centres not stated) | Reduction [1]: 48%
2 | 19% | 100% | 7% |  | CCC[C@@H]1O[C@@H]2CC3C4C[C@H](F)C5=CC(=O)C=C[C@]5(C)[C@@]4(F)[C@@H](O)C[C@]3(C)[C@]2(S[C@@H]2CCOC2=O)O1 (some centres not stated) | 
3 |  | 100% |  | 56% | CCC[C@@H]1O[C@@H]2CC3C4C[C@H](F)C5=CC(=O)CC[C@]5(C)[C@@]4(F)[C@@H](O)C[C@]3(C)[C@]2(SC2COC(=O)C2)O1 (single isomer, unassigned; isomer B) | Stability (Homo sapiens [6]): 0%
4 | 0% | 77% | 0% |  | CCC[C@@H]1O[C@@H]2CC3C4C[C@H](F)C5=CC(=O)C=C[C@]5(C)[C@@]4(F)[C@@H](O)C[C@]3(C)[C@]2(SC2CCOC2=O)O1 (some centres not stated) | 
5 |  | 98% | 8% | 17% | CC1=C(SC2CCOC2=O)[C@@]2(C)C[C@H](O)[C@@]3(F)C(CCC4=CC(=O)C=C[C@@]43C)C2C1 (single isomer, unassigned; isomer B) | 
6 |  |  |  |  | CCC(=O)O[C@]1(C(=O)SCF)[C@H](C)C[C@H]2[C@@H]3C[C@H](F)C4=CC(=O)C=C[C@]4(C)[C@@]3(F)[C@@H](O)C[C@@]21C [FLUTICASONE PROPIONATE] | Decrease (Rattus norvegicus [7]): 10.23%; Decrease (Rattus norvegicus [8]): 18.6%; Decrease (Rattus norvegicus [9]): 27.1%; Decrease (Rattus norvegicus [10]): 38.6%; Decrease (Rattus norvegicus [11]): 28.5%; Decrease (Rattus norvegicus [12]): 34.7%; Decrease (Rattus norvegicus [13]): 38.1%
7 | 20% | 89% | 0% |  | CC1(C)O[C@@H]2CC3C4C[C@H](F)C5=CC(=O)CC[C@]5(C)[C@@]4(F)[C@@H](O)C[C@]3(C)[C@]2(SC2CCOC2=O)O1 (some centres not stated) | 
8 |  |  |  | 53% | CC1=C(SC2CCOC2=O)[C@@]2(C)C[C@H](O)[C@@]3(F)C(CCC4=CC(=O)C=C[C@@]43C)C2C1 (single isomer, unassigned; isomer A) | Stability ([3]; buffer, 1 h): 97%; Stability (Homo sapiens [6]): 13%
9 |  |  |  |  | CCC[C@@H]1O[C@@H]2CC3C4C[C@H](F)C5=CC(=O)CC[C@]5(C)[C@@]4(F)[C@@H](O)C[C@]3(C)[C@]2(SC(CCO)C(=O)O)O1 (some centres not stated) | IC50 (Glucocorticoid receptor): 400 nM
